Laboratory results: ChEMBL document CHEMBL4406921, “Discovery of Axelopran (TD-1211): A Peripherally Restricted μ-Opioid Receptor Antagonist” (ACS Med Chem Lett, 2019)
The source made the active and inactive calls. No cut-off for these calls is given here.

Columns and labels:
[1] = molecular target: T1, Delta-type opioid receptor (Homo sapiens, UniProt P41143); assay: Displacement of [3H]-DPN from recombinant human delta opioid receptor expressed in CHO-K1 cell membranes by radioligand binding assay
T1 sequence (P41143 whole entry): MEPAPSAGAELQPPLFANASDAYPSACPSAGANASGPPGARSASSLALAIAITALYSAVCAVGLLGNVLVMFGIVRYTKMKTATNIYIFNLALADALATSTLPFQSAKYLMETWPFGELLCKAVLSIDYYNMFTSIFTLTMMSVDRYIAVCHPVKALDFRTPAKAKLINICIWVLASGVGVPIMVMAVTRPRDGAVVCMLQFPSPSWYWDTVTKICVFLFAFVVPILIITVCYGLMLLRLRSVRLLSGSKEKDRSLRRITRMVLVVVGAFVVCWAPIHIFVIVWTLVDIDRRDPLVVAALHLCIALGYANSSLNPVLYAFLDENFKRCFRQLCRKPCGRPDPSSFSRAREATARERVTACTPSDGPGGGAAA
How it was run: (§1)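 Membranes from CHO-K1 cells stably transfected with human recombinant μ or δ receptor, or guinea pig κ receptor; competition with [3H]-DPN radioligand; affinity reported as pKi.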

[2] = molecular target: T2, Kappa-type opioid receptor (Cavia porcellus, UniProt P41144); assay: Displacement of [3H]-DPN from guinea pig kappa opioid receptor expressed in CHO-K1 cell membranes by radioligand binding assay; how it was run: as §1
T2 sequence (P41144 whole entry): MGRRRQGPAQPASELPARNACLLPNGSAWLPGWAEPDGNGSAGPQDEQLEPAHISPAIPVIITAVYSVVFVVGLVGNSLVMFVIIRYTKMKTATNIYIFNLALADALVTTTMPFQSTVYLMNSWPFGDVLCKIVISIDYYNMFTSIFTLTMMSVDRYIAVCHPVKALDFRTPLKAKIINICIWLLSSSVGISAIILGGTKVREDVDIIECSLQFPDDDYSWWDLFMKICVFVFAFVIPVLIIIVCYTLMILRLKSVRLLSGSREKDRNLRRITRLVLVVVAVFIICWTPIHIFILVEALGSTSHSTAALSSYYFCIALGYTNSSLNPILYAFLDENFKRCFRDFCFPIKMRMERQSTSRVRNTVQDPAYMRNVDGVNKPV

[3] = molecular target: T3, Mu-type opioid receptor (Homo sapiens, UniProt P35372); assay: Antagonist activity at human recombinant mu opioid receptor expressed in CHO-K1 cell membranes assessed as intrinsic activity at 10 pM to 20 uM incubated for 30 mins in presence of Eu-GTP by DELFIA GTP binding assay relative to DAMGO
T3 sequence (P35372 whole entry): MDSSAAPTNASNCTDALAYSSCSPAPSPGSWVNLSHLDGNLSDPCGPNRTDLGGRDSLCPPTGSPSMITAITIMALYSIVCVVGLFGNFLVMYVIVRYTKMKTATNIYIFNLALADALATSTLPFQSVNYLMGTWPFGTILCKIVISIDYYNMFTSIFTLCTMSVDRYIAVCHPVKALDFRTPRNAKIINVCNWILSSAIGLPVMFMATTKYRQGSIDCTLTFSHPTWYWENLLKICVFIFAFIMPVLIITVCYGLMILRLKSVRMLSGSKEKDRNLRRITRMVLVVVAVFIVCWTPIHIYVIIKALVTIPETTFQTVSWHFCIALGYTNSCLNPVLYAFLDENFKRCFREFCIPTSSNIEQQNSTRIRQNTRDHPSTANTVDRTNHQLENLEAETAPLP

[4] = Permeability coefficient, Kp in human Caco2 cells; type: ADME, cell-based; conditions: Caco-2, read-out: Kp
[5] = molecular target: T3, Mu-type opioid receptor; assay: Displacement of [3H]-DPN from recombinant human mu opioid receptor expressed in CHO-K1 cell membranes by radioligand binding assay; how it was run: as §1
[6] = Half life in rat liver microsomes at 15 uM; type: ADME, Microsome
[7] = AUC(0 to t) in Sprague-Dawley rat at 10 mg/kg, po administered via gavage; type: ADME, organism-based; conditions: in vivo
[8] = Half life in rat liver microsomes at 3 uM; type: ADME, Microsome
[9] = Oral bioavailability in human; type: ADME, organism-based; conditions: in vivo
[10] = Cmax in Sprague-Dawley rat at 10 mg/kg, po administered via gavage; type: ADME, organism-based; parameters: dose 10 mg/kg, route oral; conditions: in vivo
[11] = test system: Mus musculus; assay: Inhibition of morphine-induced delays in intestinal transit in po dosed ICR mouse administered via gavage pretreated with compound and 30 mins later injected with morphine followed 5 mins later by ingestion of test meal and measured after 60 mins; type: functional; conditions: for ED50: read-out: ID50 (the source's name)
How it was run: (§2)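 Mice dosed orally; reversal of morphine-induced delay in intestinal transit, delay in gastric emptying, or hot plate antinociception measured; dose-dependent responses fitted to give ID50 in mg/kg.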

[12] = organism: Mus musculus; assay: Peripheral selectivity index, ratio of ID50 for inhibition of morphine-induced delays in gastric emptying in ICR mouse to ID50 for inhibition of morphine-induced delays in intestinal transit in ICR mouse; type: functional
[13] = Half life in dog liver microsomes at 3 uM; type: ADME, Canis lupus familiaris, Microsome
[14] = Half life in human liver microsomes at 3 uM; type: ADME, Microsome
[15] = organism: Mus musculus; assay: Peripheral selectivity index, ratio of ID50 for inhibition of morphine-induced antinociceptive activity in ICR mouse to ID50 for inhibition of morphine-induced delays in intestinal transit in ICR mouse; type: functional
How it was run: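 Mice were dosed orally with antagonist at several doses and challenged with morphine. ID50 values were taken from dose-dependent reversal of morphine-induced hot plate antinociception (CNS) and of morphine-induced delay in intestinal transit (peripheral). The index is the hot plate ID50 divided by the intestinal transit ID50.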

[16] = Oral bioavailability in Sprague-Dawley rat at 10 mg/kg administered via gavage; type: ADME, organism-based; conditions: in vivo
[17] = test system: Mus musculus; assay: Inhibition of morphine-induced delays in gastric emptying in po dosed ICR mouse administered via gavage pretreated with compound and 30 mins later injected with morphine followed 5 mins later by ingestion of test meal and measured after 60 mins; type: functional; conditions: for ED50: read-out: ID50 (the source's name); how it was run: as §2
[18] = test system: Mus musculus; assay: Inhibition of morphine-induced antinociceptive activity in po dosed ICR mouse administered via gavage pretreated with compound and 30 mins later injected with morphine and measured after 30 mins by hot plate test; type: functional; conditions: for ED50: read-out: ID50 (the source's name); how it was run: as §2
[19] = Oral bioavailability in Sprague-Dawley rat at 100 mg/kg administered via gavage; type: ADME, organism-based; conditions: in vivo
[20] = AUC(0 to t) in Sprague-Dawley rat at 100 mg/kg, po administered via gavage; type: ADME, organism-based; conditions: in vivo
[21] = Cmax in Sprague-Dawley rat at 100 mg/kg, po administered via gavage; type: ADME, organism-based; parameters: dose 100 mg/kg, route oral; conditions: in vivo
[22] = Half life in Sprague-Dawley rat at 100 mg/kg, po administered via gavage; type: ADME, organism-based; conditions: in vivo
How it was run: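 Male Sprague–Dawley rats received 100 mg/kg by oral gavage, with n = 3. Plasma half-life was taken from the pharmacokinetic profile alongside Cmax, AUC(0–t) and oral bioavailability.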

[23] = organism: Mesocricetus auratus; assay: Antagonist activity at delta opiod receptor in golden syrian hamster vas deferens assessed as inhibition of electric field stimulated tissue contraction incubated for 15 mins in presence of […]
[24] = AUC(0 to t) in Sprague-Dawley rat at 5 mg/kg, po administered via gavage; type: ADME, organism-based; conditions: in vivo
[25] = molecular target: T1, Delta-type opioid receptor; assay: Antagonist activity at human recombinant delta opioid receptor expressed in CHO-K1 cell membrane assessed as inhibition of DPDPE-induced [35S]-GTPgammaS binding incubated for 30 mins by time resolved fluorescence assay
[26] = molecular target: Mu-type opioid receptor (Cavia porcellus, UniProt P97266); assay: Antagonist activity at mu opioid receptor in guinea pig ileum assessed as inhibition of electric field stimulated contractions incubated for 15 mins in presence of endomorphin-1; type: tissue-based; conditions: read-out: pA2 (converted)
Chain of Mu-type opioid receptor (Cavia porcellus, UniProt P97266) (P97266 whole entry): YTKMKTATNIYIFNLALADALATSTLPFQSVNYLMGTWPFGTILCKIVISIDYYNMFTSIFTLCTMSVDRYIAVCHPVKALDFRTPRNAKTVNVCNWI

[27] = test system: Canis familiaris; assay: Reversal of morphine-induced sedation in Beagle dog at 3 mg/kg, po administered with compound prior to morphine challenge and measured up to 120 mins post-mophine administration; type: functional, organism-based; conditions: Canis lupus familiaris
[28] = Drug uptake in rat cerebrospinal fluid at 20 mg/kg, po; type: ADME, organism-based; conditions: in vivo
How it was run: (§3)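 Rats given 20 mg/kg orally; CSF, brain and plasma concentrations measured to estimate CNS penetration.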

[29] = test system: Canis familiaris; assay: Reversal of morphine-induced antinociception in Beagle dog at 3 mg/kg, po treated with compound prior to morphine challenge measured after 15 to 45 mins by hot plate test; type: functional, organism-based; conditions: Canis lupus familiaris
[30] = test system: MDR1; assay: Efflux ratio of permeability in dog MDCK-MDR1 cells; type: ADME, cell-based, Canis lupus familiaris
[31] = molecular target: T2, Kappa-type opioid receptor; assay: Antagonist activity at kappa opioid receptor in guinea pig ileum assessed as inhibition of electric field stimulated tissue contraction incubated for 15 mins in presence of U69593; type: tissue-based; conditions: read-out: pA2 (converted)
[32] = Oral bioavailability in fasted female Beagle dog; type: ADME, organism-based, Canis lupus familiaris; conditions: in vivo
[33] = test system: Rattus norvegicus; assay: Reversal of castor oil-induced diarrhea in po dosed Sprague-Dawley rat po administered with compound and loperamide at 45 mins and 15 mins prior to castor oil administration and measured after 2 hrs; type: functional; conditions: read-out: ID50 (the source's name)
[34] = molecular target: Kappa-type opioid receptor (Cavia porcellus) (UniProt P41144); assay: Antagonist activity at guinea pig recombinant kappa opioid receptor expressed in CHO-K1 cell membrane assessed as inhibition of U69593-induced [35S]-GTPgammaS binding incubated for 30 mins by time resolved fluorescence assay
Chain of Kappa-type opioid receptor (Cavia porcellus) (P41144 whole entry): as the sequence (P41144 whole entry) above

[35] = test system: Rattus norvegicus; assay: Reversal of morphine-induced antinociception in Sprague-Dawley rat at >60 mg/kg, po pretreated for 30 mins followed by morphine injection and measured after 60 mins by hot plate test; type: functional, organism-based
[36] = Protein binding in human plasma; type: ADME, cell-free; conditions: read-out: PPB
[37] = test system: Canis familiaris; assay: Inhibition of loperamide-induced gastrointestinal contraction in Beagle dog at 3 mg/kg, po incubated with compound followed 15 mins later by treated with loperamide and measured for 30 mins; type: functional, organism-based; conditions: Canis lupus familiaris
[38] = Half life in Sprague-Dawley rat at 5 mg/kg, po administered via gavage; type: ADME, organism-based; conditions: in vivo
[39] = molecular target: T3, Mu-type opioid receptor; assay: Antagonist activity at human recombinant mu opioid receptor expressed in CHO-K1 cell membrane assessed as inhibition of DAMGO-induced GTP binding incubated for 30 mins in presence of Eu-GTP by DELFIA GTP binding assay
[40] = Oral bioavailability in Sprague-Dawley rat at 5 mg/kg administered via gavage; type: ADME, organism-based; conditions: in vivo
[41] = Cmax in Sprague-Dawley rat at 5 mg/kg, po administered via gavage; type: ADME, organism-based; parameters: dose 5 mg/kg, route oral; conditions: in vivo
[42] = test system: Rattus norvegicus; assay: Reversal of loperamide-induced delay in gastric emptying in po dosed Sprague-Dawley rat administered with compound and loperamide at 35 mins and 5 mins prior to test meal respectively measured after 60 mins; type: functional; conditions: read-out: ID50 (the source's name)
[43] = Drug uptake in rat brain at 20 mg/kg, po; type: ADME, organism-based; conditions: in vivo; how it was run: as §3
[44] = Efflux ratio of permeability in human Caco2 cells; type: ADME, cell-based; conditions: Caco-2
[45] = test system: Mus musculus; assay: Inhibition of morphine-dependent CNS-mediated withdrawal response in Swiss Webster mouse at 30 mg/kg, po after 60 mins; type: functional, organism-based
[46] = Oral bioavailability in fasted male Beagle dog; type: ADME, organism-based, Canis lupus familiaris; conditions: in vivo

Compound: NC(=O)c1cccc([C@H]2C[C@H]3CC[C@@H](C2)N3CCN(CCCc2ccccc2)C(=O)CO)c1
- Ki [1]: 31.6 nM
- Ki [2]: 0.501 nM
- Intrinsic activity [3]: -13%
- Papp [4]: 26 ×10⁻⁶ cm/s
- Ki [5]: 0.794 nM
- half-life at 15 µM [6]: 0.533 h

Compound: C[C@H]1CN(C[C@H](Cc2ccccc2)C(=O)NCC(=O)O)CC[C@H]1c1cccc(O)c1
- Ki [1]: 5.01 nM
- AUC(0-t) [7]: 2 ng·h/mL
- half-life at 3 µM [8]: > 1.5 h
- bioavailability [9]: 6%
- Cmax [10]: 10 ng/mL
- ED50 [11]: 2.5 mg/kg
- Ki [2]: 5.01 nM
- Selectivity Index [12]: >33
- half-life at 3 µM [13]: > 1.5 h
- Intrinsic activity [3]: -7%
- half-life at 3 µM [14]: > 1.5 h
- Selectivity Index [15]: >8
- Papp [4]: 3 ×10⁻⁶ cm/s
- Ki [5]: 0.316 nM
- bioavailability [16]: 0.1%
- ED50 [17]: 0.6 mg/kg
- ED50 [18]: > 20 mg/kg

Compound: C[N+]1(CC2CC2)CC[C@]23c4c5ccc(O)c4O[C@H]2C(=O)CC[C@@]3(O)[C@H]1C5.[Br-] (stereo not given in full) [METHYLNALTREXONE BROMIDE]
- bioavailability [19]: 2.6%
- half-life at 3 µM [8]: > 1.5 h
- bioavailability [9]: < 1%
- AUC(0-t) [20]: 490 ng·h/mL
- ED50 [11]: 67 mg/kg
- half-life at 3 µM [13]: > 1.5 h
- Intrinsic activity [3]: 19%
- half-life at 3 µM [14]: > 1.5 h
- Papp [4]: 2 ×10⁻⁶ cm/s
- Cmax [21]: 570 ng/mL
- ED50 [17]: 25 mg/kg
- half-life [22]: 2.8 h

Compound: NC(=O)c1cccc([C@H]2C[C@H]3CC[C@@H](C2)N3CCN(CC2CCCCC2)C(=O)[C@@H](O)CO)c1.O=S(=O)(O)O [AXELOPRAN SULFATE]
- Ki [1]: 1.58 nM
- pKb [23]: 8.4
- AUC(0-t) [24]: 470 ng·h/mL
- half-life at 3 µM [8]: 1.45 h
- pKb [25]: 8.8
- Kb [26]: 0.0794 nM
- inhibition [27]: Active
- Drug uptake [28]: < 2%
- inhibition [29]: Active
- efflux ratio [30]: 24
- inhibition [11]: Dose-dependent effect
- ED50 [11]: 0.35 mg/kg
- Kb [31]: 1.58 nM
- bioavailability [32]: 29%
- ED50 [33]: 0.01 mg/kg
- pKb [34]: 9.5
- Ki [2]: 0.126 nM
- inhibition [35]: Active
- Selectivity Index [12]: 161
- half-life at 3 µM [13]: 0.45 h
- fraction unbound [36]: 0.7 to 0.77
- Intrinsic activity [3]: -3%
- inhibition [37]: Active
- half-life [38]: 1.3 h
- pKb [39]: 9.6
- bioavailability [40]: 27%
- half-life at 3 µM [14]: 1.5 h
- Selectivity Index [15]: 40
- Cmax [41]: 210 ng/mL
- ED50 [42]: 0.24 mg/kg
- Drug uptake [43]: < 2%
- efflux ratio [44]: 10
- Papp [4]: 5 ×10⁻⁶ cm/s
- Ki [5]: 0.158 nM
- inhibition [17]: Dose-dependent effect
- ED50 [17]: 0.087 mg/kg
- inhibition [18]: Dose-dependent effect
- ED50 [18]: 14 mg/kg
- inhibition [45]: inactive
- bioavailability [46]: 45%

Compound: NC(=O)c1cccc([C@H]2C[C@H]3CC[C@@H](C2)N3CCN(CC2CCCCC2)C(=O)C(F)(F)F)c1
- Ki [1]: 10 nM
- Ki [2]: 1 nM
- Intrinsic activity [3]: 9%
- Ki [5]: 0.794 nM
- half-life at 15 µM [6]: 0.05 h
